Data set [1] can be described thus: Inhibition of human gamma-secretase expressed in CHO cells assessed as effect on Notch1 processing at 100 uM using N100-Flag as substrate incubated for 4 hrs by Western blot analysis relative to DMSO control. Type of data set: cell-based. In short, it runs like this:
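Purified human γ-secretase from CHO cells stably overexpressing all four components; E. coli-expressed purified C100-Flag (APP) or N100-Flag (Notch) substrate; compounds at 100 μM final in 0.2% CHAPSO/HEPES pH 7.0 with 0.08% phosphatidylcholine, 0.02% phosphatidylethanolamine, DMSO <1% final; 37°C, 4 h; stopped with 0.5% SDS; Aβ40 by ELISA or Notch1 processing by Western blot, versus DMSO control.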
Background: A western blot detects proteins with antibodies after separation by electrophoresis.

Data set [2] concerns the target T1, Gamma-secretase (Homo sapiens) (UniProt Q96BI3+Q9NZ42+Q8WW43+P49768+Q92542+P49810). Briefly: Inhibition of purified human gamma-secretase expressed in CHO cells assessed as suppression of amyloid beta 40 production at 100 uM using C100-Flag as substrate incubated for 4 hrs by ELISA relative to DMSO control.
Data set [3] can be described thus: Solubility of compound in PBS buffer at pH 7.4. Type of data set: physicochemical.
The nature of data set [4]: Lipophilicity, logD of the compound. Type of data set: physicochemical. Conditions: octanol/water; call rule not given here.
The nature of data set [5]: Protein binding in human plasma. Type of data set: ADME, cell-free. Conditions: read-out: PPB (converted).
The nature of data set [6]: Permeability of compound from apical to basolateral side. Type of data set: ADME. The following applies: not told; read-out: permeability.
Data set [7] is described as follows: Metabolic stability in human liver microsomes assessed as parent compound remaining after 60 mins. The following applies: read-out: Stability. Type of data set: ADME. Background: Liver microsomes are vesicles of endoplasmic reticulum, rich in cytochrome P450 enzymes.
Data set [8] in a line: Metabolic stability in rat liver microsomes assessed as parent compound remaining after 60 mins. Type of data set: ADME. The following applies: read-out: Stability.
Data set [9] deals with T1, Gamma-secretase (Homo sapiens). Briefly: Inhibition of gamma-secretase (unknown origin) assessed as suppression of amyloid beta 42 production at 100 uM by cell-based assay.
Data set [10] concerns the target Gamma-secretase. Description: Inhibition of human gamma-secretase expressed in CHO cells assessed as suppression of amyloid beta 40 production using C100-Flag as substrate incubated for 4 hrs by ELISA relative to DMSO control. The data set is classed as cell-based. In short, it runs like this: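 Enzyme from CHO cells stably overexpressing all four γ-secretase components, purified; C100-Flag substrate expressed in E. coli; reaction in 0.2% CHAPSO/HEPES pH 7.0 containing 0.08% phosphatidylcholine and 0.02% phosphatidylethanolamine, final DMSO <1%; incubated 37°C for 4 h, quenched with SDS (0.5% final); Aβ40 quantified by specific ELISA as percent of DMSO control.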

For data set [11], the target named is Gamma-secretase. Description: Inhibition of gamma-secretase (unknown origin) assessed as suppression of amyloid beta 42 production by cell-based assay. The arrangement: species or system Homo sapiens.
In data set [12] the target is Gamma-secretase. Description: Inhibition of gamma-secretase (unknown origin) assessed as suppression of amyloid beta 40 production by cell-based assay. The arrangement: species or system Homo sapiens.
The nature of data set [13]: Inhibition of gamma-secretase (unknown origin) assessed as suppression of Notch1 processing by cell-based assay. Conditions: Homo sapiens.
In data set [14] the target is Gamma-secretase. Description: Inhibition of human gamma-secretase expressed in CHO cells assessed as suppression of amyloid beta 42 production using C100-Flag as substrate incubated for 4 hrs by ELISA. The data set is classed as cell-based.

Converted amounts (≈) assume the structure as drawn.

A word on the inhibition: it is the drop in the measured response relative to a control, in per cent. Broadly, the solubility is how much of the substance goes into solution per volume. The low end stands for a poorly soluble substance, the high end for a readily soluble substance. The logD is the decadic logarithm of the distribution of all forms, ionised or not, between an organic phase and buffer at a given pH. High values mean a more lipophilic compound, low ones a more hydrophilic compound. The IC50 is the concentration at which inhibition is half-maximal.

On to `CC(C)N(Cc1ccccc1)C(=O)c1cnc2cc(Cl)ccc2c1O`, for which the “inhibition (INH)” value in [1] is “Not Active”. Also, the inhibition in data set [2] was 33%.
In the case of `CCOc1cccc2cc(C(=O)N(Cc3ccc(Cl)c(Cl)c3)C(C)C)oc12`, the “inhibition (INH)” value in [1] was “Not Active”. Moreover, in [2], the inhibition was found to be 58%.
Consider `CC(C)N(Cc1ccccc1)C(=O)c1ccc(C(C)(C)C)cc1`, for which the “inhibition (INH)” value in [1] is listed as “Active”. The inhibition in data set [2] is 85%.
For `CC(C)N(Cc1ccccc1)C(=O)c1cnc2ccccc2c1` the same measures were “Active” and 50%.
The compound `CC(C)N(Cc1ccccc1)C(=O)c1ccc2ccccc2c1` came in with a solubility in [3] of 63 µM (≈ 19.1 µg/mL). In addition, in data set [1], the “inhibition (INH)” value is listed as “Not Active”. In addition, in [4], the logD is 4.2. For the same compound, the fraction unbound in [5] was 0.043. The Papp A→B in data set [6] is 39.6 ×10⁻⁶ cm/s. The remaining at 1 h was found to be 28% in data set [7] and 1% in data set [8]. The inhibition in [9] came to 81%; in data set [2], 58%.
As for `CC(C)N(Cc1ccccc1)C(=O)c1ccccc1`, the inhibition in data set [2] was 10%.
For the compound `COC(=O)c1ccc(CN(c2cc(F)ccc2F)S(=O)(=O)c2ccc(F)cc2)cc1`, the IC50 in [10] is 580 nM.
`CC(C)N(Cc1ccc(F)c(F)c1)C(=O)c1ccc2ccccc2c1`: in data set [1], the “inhibition (INH)” value was “Not Active”. The inhibition in [2] came out at 34%.
For `COc1cc(CN(C(=O)c2ccc3ccccc3c2)C(C)C)cc(OC)c1` the same measures were “Not Active” and 35%.
Turning to `CC(C)N(Cc1ccc(F)c(F)c1)C(=O)c1ccc2ccccc2c1O`, in data set [1], the “inhibition (INH)” value is “Not Active”. In data set [2], the inhibition stood at 49%.
For `COc1cccc2cc(C(=O)N(Cc3ccc(F)c(Cl)c3)C(C)C)oc12` the same measures were “Not Active” and 49%.
For `CC(C)N(Cc1ccccc1)C(=O)c1ccc2occc2c1`, the inhibition in [2] is 14%.
The same measure, in the same setting: then `CC(C)N(Cc1cc(F)cc(F)c1)C(=O)c1ccc2ccccc2c1`, with 21%; and `CC(C)N(Cc1ccccc1)C(=O)c1cn(C)c2ccccc12`, with 0%; and `CC(C)N(Cc1cccc(C#N)c1)C(=O)c1ccc2ccccc2c1`, with 31%.
Regarding `CC(C)N(Cc1ccccc1)C(=O)c1cccc(Oc2ccccc2)c1`, the “inhibition (INH)” value in [1] is “Active”. Moreover, the inhibition in [2] was 50%.
On to `COc1ccc(CN(C(=O)c2ccc3ccccc3c2)C(C)C)cc1`, for which, in [1], the “inhibition (INH)” value is listed as “Active”. Moreover, in [2], the inhibition was 47%.
With `CN(Cc1ccccc1)C(=O)c1ccc2ccccc2c1`, in data set [2], the inhibition came out at 15%.
Consider `CC(C)N(Cc1ccc(N2CCCCC2)cc1)C(=O)c1ccc2ccccc2c1`, for which the “inhibition (INH)” value in data set [1] is recorded as “Active”. Moreover, the inhibition in data set [2] was 38%.
Turning to `CC(C)N(Cc1ccccc1)C(=O)c1cc2ccccc2o1`, in data set [1], the “inhibition (INH)” value was “Not Active”. In addition, in [2], the inhibition turned out to be 40%.
`CCC(CC)N(Cc1ccc(C(=O)O)cc1)S(=O)(=O)c1ccc(Cl)cc1`: the IC50 in data set [11] is 130 nM; in [12], 120 nM; in [13], 10000 nM.
For the compound `CC(C)N(Cc1ccccc1)C(=O)c1ccc2ccccc2c1O`, in [1], the “inhibition (INH)” value was “Not Active”. In data set [11], the IC50 came out at 96000 nM. Also, the inhibition in data set [2] turned out to be 67%.
With `CC(C)N(Cc1ccccc1)C(=O)c1ccc(-c2ccccc2)cc1`, in [2], the inhibition is 27%.
Consider `COc1ccc(CN(C(=O)c2ccc3ccccc3c2O)C(C)C)cc1`, for which, in data set [1], the “inhibition (INH)” value is on record as “Not Active”. Moreover, in data set [11], the IC50 amounted to 95000 nM. In addition, in data set [2], the inhibition was 33%.
For `CC(C)N(Cc1ccc(Cl)c(Cl)c1)C(=O)c1cc2ccccc2o1`, in data set [1], the “inhibition (INH)” value is “Not Active”. Besides, in [2], the inhibition stood at 51%.
For `COc1cccc2cc(C(=O)N(Cc3ccc(Cl)c(F)c3)C(C)C)oc12` the same measures were “Not Active” and 23%.
For `Cc1c(C(=O)N(Cc2ccc(Cl)c(Cl)c2)C(C)C)oc2ccccc12`, in data set [2], the inhibition was found to be 0%.
Turning to `COc1cccc(CN(C(=O)c2ccc3ccccc3c2)C(C)C)c1`, the “inhibition (INH)” value in data set [1] is “Not Active”. Moreover, the inhibition in data set [2] was 19%.
For `O=C(c1ccc2ccccc2c1)N(Cc1ccccc1)C1CC1` the same measures were “Not Active” and 37%.
Consider `CC(C)N(Cc1cc(F)cc(F)c1)C(=O)c1ccc2ccccc2c1O`, for which the inhibition in [2] is 27%.
`COc1cccc2cc(C(=O)N(Cc3ccc(Cl)c(Cl)c3)C(C)C)oc12`: in [1], the “inhibition (INH)” value is on record as “Not Active”. Besides, the inhibition amounted to 81% in [9] and 75% in [2].
In the case of `O=C(NCc1ccccc1)c1ccc2ccccc2c1`, the inhibition in data set [2] came to 0%.
For `O=S(=O)(c1ccc(F)cc1)N(Cc1ccccc1OC1CCOCC1)c1cc(F)ccc1F`, the IC50 in data set [11] was found to be 620 nM; in data set [10], 360 nM; in data set [14], 400 nM.
Take `CC(C)N(Cc1ccc(Cl)c(Cl)c1)C(=O)c1ccc2ccccc2c1`: the “inhibition (INH)” value in data set [1] was “Not Active”. Also, the IC50 in data set [11] stood at 135000 nM. The inhibition in [2] came out at 58%.
Take `CC(C)N(Cc1ccc(C#N)cc1)C(=O)c1ccc2ccccc2c1`: the inhibition in [2] turned out to be 31%.
For the compound `CC(C)(C)N(Cc1ccccc1)C(=O)c1ccc2ccccc2c1`, the “inhibition (INH)” value in [1] is reported as “Not Active”. In addition, in data set [2], the inhibition was found to be 52%.
As for `CC(C)N(Cc1ccc(Cl)c(Cl)c1)C(=O)c1ccc2ccccc2c1O`, the “inhibition (INH)” value in [1] is reported as “Not Active”. Also, in data set [11], the IC50 turned out to be 85000 nM. For the same compound, the inhibition in data set [2] came to 41%.

The values above are taken from ChEMBL document CHEMBL3792290, “Part 1: Notch-sparing γ-secretase inhibitors: The identification of novel naphthyl and benzofuranyl amide analogs” (Bioorg Med Chem Lett, 2016).
